The source of these data is PMC4653337 (Pharmacognosy Magazine, 2015).

The test system of data set [1] is A549 human lung cancer cell line. In words: Sulforhodamine B. The data set is classed as cell-based. Conditions: read-out: Growth inhibition, IC50. The method, boiled down: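 SRB growth assay. A549 cells were grown in RPMI 1640 with 10% FBS, 2% penicillin/streptomycin and 1% amphotericin B, then seeded at 8,000 per well overnight. Cells were exposed 24, 48 or 72 h to graded test compound (0.5% DMSO final; reference drug alongside). Cells were fixed in cold 40% TCA for 1 h at 4°C and stained with 0.4% SRB for 30 min. Dye was solubilised in 10 mM Tris pH 10.5 and read at 492 nm. IC50 came from % inhibition dose-response curves.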

Data set [2] has as its system A549 cells. The following applies: A549, 48 h treatment; ref 10 (Lee et al.); cited from earlier work.
Data set [3] concerns MRC-5 human lung fibroblast. In words: Sulforhodamine B. Format: cell-based. Conditions: for IC50: Homo sapiens, read-out: Growth inhibition, IC50. In a few lines: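 SRB growth assay. MRC-5 fetal lung fibroblasts were grown in MEM with 10% FBS and 1% penicillin/streptomycin at 37°C, 5% CO2, then seeded at 8,000 per well overnight. Cells were exposed 24, 48 or 72 h to graded test compound (0.5% DMSO final). Cells were fixed in cold 40% TCA at 4°C, stained with 0.4% SRB, solubilised in 10 mM Tris pH 10.5 and read at 492 nm. IC50 came from % inhibition versus concentration curves.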

Data set [4] concerns caspase-9 in A549 cells. As to the kind of experiment: Caspase-9 activity. The following applies: A549, 12, 24, 48 h; highest RLU at 14 μM at 24 h and 48 h. Format: cell-based, human.
Data set [5] relates to A549 cells. In words: Annexin V-FITC/PI staining, flow cytometry. Format: cell-based, human. Conditions: 72 h; for percentage of early apoptotic cells (Annexin V-FITC+ PI-): negative control 1.42 ± 0.47%; for population of late apoptotic or secondary necrotic cells (Annexin V-FITC+ PI+): negative control 1.80 ± 0.30%. In a few lines:
(§1)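 A549 cells in RPMI 1640 with 10% FBS, 37°C, 5% CO2. Test compound in DMSO, 0.5% DMSO final. Annexin: 2.4 × 10^5 cells/well adhered overnight, 72 h exposure, 1 × 10^5 cells stained with FITC-annexin V and PI, 10,000 events per replicate. JC-1: 72 h, 15 min dye, red aggregate (FL2-A) vs green monomer (FL1-A). Mean ± SEM; at least two runs in triplicate.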
Background: In flow cytometry, cells or beads pass a laser one at a time.

The subject of data set [6] is HCT-116 human colon cancer cells. Conditions: cited from earlier work.
In data set [7] the test system is caspase-3 in A549 cells. As to the kind of experiment: Caspase-3 activity. Format: cell-based, human. Conditions: A549, 12, 24, 48 h.
Data set [8] has as its system mice. Conditions: cited from earlier work.
Data set [9] concerns MDA-MB-435 breast cancer cells. The following applies: MDA-MB-435, 5–50 µM for 24 h; cited from earlier work.
For data set [10], the system named is breast cancer xenografts. The following applies: breast cancer xenografts in nude mice; ref 24 (Monteiro et al.); cited from earlier work.
The subject of data set [11] is A549 cells. As to the kind of experiment: DNA fragmentation by TUNEL assay. Format: cell-based, human. Conditions: 72 h, negative control 4.27 ± 0.13%.
Data set [12] concerns DNA topoisomerase I (Top 1). Conditions: cited from earlier work.
The test system of data set [13] is A549 cells. In words: Cell cycle analysis. Conditions: 72 h; for percentage of cells at S phase: 0 μM 8.94 ± 0.23%. Format: cell-based, human. In a few lines:
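After 72 h of test compound, adherent and floating A549 cells were pooled and fixed in 70% ethanol overnight. Cells were stained 30 min at room temperature with 50 μg/ml PI, 50 μg/ml RNase, 0.1% Triton X-100 and 1 mg/ml sodium citrate (final). DNA content was read by flow cytometry and modelled into sub-G1, G1, S and G2/M fractions. Runs were done at least twice in triplicate; one-way ANOVA/Tukey versus control.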

Data set [14] relates to A549 cells. In words: Phase contrast microscopy. Conditions: A549, 14, 28, 42 μM, 72 h. The data set is classed as cell-based, human.
The test system of data set [15] is caspase-8 in A549 cells. In words: Caspase-8 activity. Format: cell-based, human. The following applies: A549, 12, 24, 48 h; highest RLU at 14 μM at 24 h and 48 h.
Data set [16] in a line: Mitochondrial membrane potential assay. The data set is classed as cell-based, human. The following applies: human, A549 cells, Population of viable cells (P5 region, high Δψm), A549, 42 μM, untreated 91.42 ± 0.36%. In a few lines:
as §1

Data set [17] has as its system A549 cells. As to the kind of experiment: Mitochondrial membrane potential assay. The data set is classed as cell-based, human. Conditions: A549, 14, 28, 42 μM, 72 h, dose-dependent. In a few lines:
as §1

The subject of data set [18] is benign prostatic hyperplasia (BPH-1) epithelial cell line. The following applies: BPH-1, 10 µM and 20 µM for 48 h; cited from earlier work.

In brackets after ≈: the same amount, converted by molar mass. Several values for one entry are separate records, joined by “and”; a condition that tells them apart may be missing. Equal entries are not always repeated. Structures can show the parent of a compound that is named as a salt. Where two headings read alike, the source gives them in different places. A value given as a limit tells only on which side of the number the result lay.

What is called IC50 is the concentration that inhibits the measured activity by half. `COc1cccc2c1C(=O)c1c(O)c3c(c(O)c1C2=O)C[C@@](O)(C(=O)CO)C[C@@H]3O[C@H]1C[C@H](N)[C@H](O)[C@H](C)O1` [Doxorubicin, Doxorubicin hydrochloride, reference compound]: the IC50 was 2.85 ± 0.2 µM in [1] (A549, 24 h); 0.22 ± 0.03 µM in [1] (A549, 48 h); 0.02 ± 0.02 µM in data set [1] (A549, 72 h); 5.71 ± 0.55 µM in data set [3] (MRC5, 24 h); 2.01 ± 0.04 µM in data set [3] (MRC5, 48 h); 1.09 ± 0.1 µM in data set [3] (MRC5, 72 h). In addition, the “IC50 (cytotoxic effects on A549)” value in data set [2] is 0.5 µg/mL.

By viability is commonly meant a read-out of living cells in per cent, often relative to untreated cells. The low end stands for more harm to the cells, the high end for less harm to the cells. Take `COc1cc(O)c(CC=C(C)C)c(O)c1C(=O)/C=C/c1ccc(O)cc1` [Xanthohumol, 2', 4, 4'-trihydroxy-3'-prenyl-6'-methoxychalcone]: the “Caspase-9 activity (RLU)” value in [4] is recorded as “significantly increased”. The “percentage of early apoptotic cells (Annexin V-FITC+ PI-)” value in data set [5] (A549, 14 μM) is given as 2.72 ± 0.59%; in [5] (A549, 28 μM), 26.08 ± 1.50%; in data set [5] (A549, 42 μM) it was 34.42 ± 4.41%. In addition, the “population of late apoptotic or secondary necrotic cells (Annexin V-FITC+ PI+)” value in data set [5] (A549, 14 μM) is recorded as 4.90 ± 0.85%; in [5] (A549, 28 μM), 17.05 ± 3.12%; in [5] (A549, 42 μM) it was 33.27 ± 3.55%. For the same compound, the Caspase activation entry in data set [6] was “Activation of all caspase-3, -8, and -9”. In [7], the “Caspase-3 activity (RFU)” value is “RFU values increased as concentration and treatment time increased”. Besides, the “Organ function and homeostasis” value in data set [8] (feeding, ref 6 (Dorn et al.)) is “did not impair organ function and homeostasis”. For the same compound, the “Hematological and biochemical blood analyses versus control group” value in data set [8] (oral administration, ref 25 (Vanhoecke et al.)) is “no difference in hematological and biochemical blood analyses”. Further, the Cell cycle effect result in [9] and in [18] was “S phase arrest” throughout. For the same compound, the “In vivo antitumor effects on isolated tumors” value in data set [10] was “decrease in tumor-surrounding inflammatory cells and a large central necrosis”. Moreover, the IC50 was 74.1 ± 1.98 µM in data set [1] (A549, 24 h); 25.5 ± 0.3 µM in data set [1] (A549, 48 h); 13.5 ± 0.82 µM in data set [1] (A549, 72 h); > 282 µM and > 100 µg/mL in data set [3] (MRC5, 24 h); 149 ± 4.96 µM in data set [3] (MRC5, 48 h); 94.4 ± 1.77 µM in data set [3] (MRC5, 72 h). In addition, the “percentage of cells with DNA fragmentation” value in data set [11] (A549, 28 μM) is recorded as 34.7 ± 0.30%; in [11] (A549, 42 μM) it was 39.2 ± 0.15%. The “Effect on DNA topoisomerase I (Top 1) activity” value in data set [12] is “inhibition of DNA topoisomerase I (Top 1) activity”. Further, the “percentage of cells at S phase” value was determined as 12.34 ± 1.09% in [13] (A549, 14 μM); 16.43 ± 1.52% in data set [13] (A549, 28 μM); 46.95 ± 2.03% in data set [13] (A549, 42 μM). The “Effect on sub G1 population” value in data set [13] (A549, increasing concentration) is “increased the percentage of cells arrested at sub G1 peak”. Besides, the “IC50 (cytotoxic effects on A549)” value in data set [2] was 4.3 µg/mL (≈ 12.1 µM). Further, in [14], the Morphological changes entry is “atrophy, size shrinkage, decrease in cell number, and detachment of cells”. Further, the “Toxicity to normal cells (MRC-5) versus cancer cells (A549)” value in data set [3] (comparison of IC50 values on MRC-5 and A549, SRB assay) is reported as “less toxic to normal cells compared to cancer cells”. For the same compound, the “Caspase-8 activity (RLU)” value in data set [15] is “significantly increased”. In [16], this compound displayed a viability at 72 h, 42 µM of 2.88 ± 0.62%. Further, in data set [17], the “Effect on mitochondrial membrane potential (Δψm)” value is recorded as “significantly reduced”.
